Assay results gathered from unrelated publications.
Each line is one published result; the experiments were not run side by side.
HTR2A: 5-hydroxytryptamine receptor 2A (HTR2A, Homo sapiens, UniProt P28223)
CNR1: Cannabinoid receptor 1 (CNR1, Homo sapiens, UniProt P21554)
Oprm1: Mu-type opioid receptor (Oprm1, Mus musculus, UniProt P42866)

SMILES	target	assay	setting	quantity	value
COc1cc2c3c(c1OC)-c1c(OC)ccc(Br)c1CC3N(C)CC2 (centres unmarked)	HTR2A	cell-free assay, radioligand	–	Ki	373 nM
O=c1cc(CSc2ccc(N=Cc3ccc(F)cc3)cc2)occ1O	PPO3 (Agaricus bisporus, UniProt C7FF04)	enzyme activity, inhibitor, absorbance	–	IC50	53500 nM
O=C(O)C(F)(F)OC(F)(F)C(F)(F)OC(F)(F)C(F)(F)OC(F)(F)C(F)(F)C(F)(F)C(F)(F)F	Fatty acid-binding protein, brain (Homo sapiens, UniProt O15540)	ligand displacement, fluorescence	–	Kd	20 nM
CCCCC/C=C\[C@H](C)/C=C\C/C=C\Cc1ccccc1CCCC(=O)N[C@H](C)CO	CNR1	cAMP, agonist	–	EC50	1610 nM
C[C@@H](O)[C@@H]1NC(=O)CNC(=O)[C@H](Cc2c[nH]cn2)NC(=O)[C@H](Cc2c[nH]c3ccccc23)NC(=O)[C@H](CC(N)=O)NC(=O)CNC(=O)C[C@@H](C(=O)N[C@@H](Cc2c[nH]c3ccccc23)C(=O)N[C@@H](Cc2ccccc2)C(=O)N[C@@H](Cc2ccccc2)C(=O)N[C@@H](CC(N)=O)C(=O)N[C@@H](Cc2ccc(O)cc2)C(=O)N[C@@H](Cc2ccc(O)cc2)C(=O)N[C@@H](Cc2c[nH]c3ccccc23)C(=O)O)NC(=O)[C@@H]2CCCN2C(=O)[C@H](CO)NC1=O	Endothelin-1 receptor (EDNRA, Homo sapiens, UniProt P25101)	ligand displacement, radioligand	cell membranes	IC50	> 10000 nM
CC(C)(NC(=O)c1nn(CCCCC(F)(F)F)c2ccccc12)c1cccc(C(N)=O)c1	CNR1	ligand displacement, radioligand	cell membranes	Ki	210 nM
CC[C@H](C)[C@@H](C(=O)N1CCC[C@H]1c1nccs1)N(C)C(=O)[C@H](CC(C)C)N(C)C(=O)[C@H](Cc1ccc(OC)cc1)N(C)C(=O)/C=C(\C)OC	CNR1	β-arrestin recruitment, antagonist	–	IC50	11600 nM
Cc1c(CC(=O)N[C@@H](CN2CCc3ccccc3C2)C(C)C)cccc1[N+](=O)[O-]	Oprm1	ligand displacement, radioligand	–	Ki	150 nM
c1cncc([C@@H]2CCCN2)c1	Neuronal acetylcholine receptor; alpha4/beta2 (Rattus norvegicus, UniProt P09483+P12390)	cell-free assay, radioligand	–	Ki	334 nM
O=c1c2cc(Cl)ccc2[nH]c(=S)n1Cc1cccnc1	HTR2A	cell-free assay	–	IC50	2600 nM
CC(C)(NC(=O)c1nn(Cc2ccc(C#N)cc2)c2ccccc12)c1cccc(C(N)=O)c1	CNR1	ligand displacement, radioligand	cell membranes	Ki	98 nM
CCCCC/C=C\C/C=C\C/C=C\Cc1ccccc1CCCC(=O)N[C@H](C)CO	CNR1	cAMP, agonist	–	EC50	315 nM
CC(C)[C@H](CN1CCc2ccccc2C1)NC(=O)Cc1c[nH]c2ccccc12	Oprm1	ligand displacement, radioligand	–	Ki	420 nM
COc1cc2c(cc1OC)CN(CCc1ccc(NC(=O)c3cccc4c(=O)c5cccc(OC)c5[nH]c34)cc1)CC2	Kappa-type opioid receptor (OPRK1, Homo sapiens, UniProt P41145)	cell-free assay	–	Ki	> 10000 nM
CCCCCn1nc(C(=O)NC(C)(C)c2cccc(C(N)=O)c2)c2ccccc21	CNR1	ligand displacement, radioligand	cell membranes	Ki	250 nM
CC(C)[C@H](CN1CCc2ccccc2C1)NC(=O)c1cccc(-c2cccc(O)c2)c1	Oprm1	ligand displacement, radioligand	–	Ki	3100 nM
CCOC(=O)c1ccc(OC(=O)CCCCCN=C(N)N)cc1	Vitamin K-dependent protein C (PROC, Homo sapiens, UniProt P04070)	enzyme activity, inhibitor	–	IC50	157 nM
